In ChEMBL document CHEMBL1122479, “Nucleic acid related compounds. 40. Synthesis and biological activities of 5-alkynyluracil nucleosides” (1983):
In brackets after ≈: the same amount, converted by molar mass.

Assays:
Format in all cases: functional
[1] = test system: L1210; experiment: Concentration required to reduce leukemia L1210 cell growth […]; conditions: Mus musculus, read-out: ID50 (the source's name)
[2] = test system: PRK; experiment: Concentration required to reduce Herpes simplex virus type 1 induced cytopathogenicity in primary rabbit kidney (PRK) cell cultures; conditions: Human alphaherpesvirus 1, PRK; read-out: ID50 (the source's name)
[3] = test system: PRK; experiment: Concentration required to reduce Herpes simplex virus type 2 induced cytopathogenicity in primary rabbit kidney (PRK) cell cultures; conditions: Human alphaherpesvirus 2, PRK; read-out: ID50 (the source's name)
[4] = test system: PRK; experiment: Concentration required to reduce Vaccinia virus induced cytopathogenicity in primary rabbit kidney (PRK) cell cultures; conditions: Orthopoxvirus vaccinia, read-out: ID50 (the source's name)
[5] = test system: PRK; experiment: Inhibitory activity against incorporation of deoxy-[1',2'-3H]uridine (dUrd) into the DNA of uninfected primary rabbit kidney (PRK) cell cultures; conditions: Oryctolagus cuniculus, read-out: ID50 (the source's name)
In short: (§1)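 Uninfected primary rabbit kidney cells were used as a cytotoxicity measure. Incorporation of [methyl-3H]dThd or [1',2'-3H]dUrd into cellular DNA was followed with compound present.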

[6] = test system: PRK; experiment: Inhibitory activity against incorporation of deoxy-[methyl.3H-]-thymidine (dThd) into the DNA of uninfected primary rabbit kidney (PRK) cell cultures; conditions: Oryctolagus cuniculus, read-out: ID50 (the source's name); in short: as §1
[7] = test system: L1210; experiment: Inhibitory activity against incorporation of deoxy-[methyl.3H-]-thymidine (dThd) into the DNA of murine leukemia L1210 cell cultures; conditions: Mus musculus, read-out: ID50 (the source's name)

| SMILES | IC50 [1] [µg/mL] | IC50 [2] [µg/mL] | IC50 [3] [µg/mL] | IC50 [4] [µg/mL] | IC50 [5] [µg/mL] | IC50 [6] [µg/mL] | IC50 [7] [µg/mL] |
| --- | --- | --- | --- | --- | --- | --- | --- |
| CCCCCCc1cn([C@H]2C[C@H](O)[C@@H](CO)O2)c(=O)[nH]c1=O | 301 (≈ 964 µM) | 400 (≈ 1280 µM) | 350 (≈ 1120 µM) | 300 (≈ 960 µM) | 52 (≈ 166 µM) | 7 (≈ 22.4 µM) | – |
| CCCCC#Cc1cn([C@H]2C[C@H](O)[C@@H](CO)O2)c(=O)[nH]c1=O | 1000 (≈ 3240 µM) | 108 (≈ 350 µM) | 350 (≈ 1140 µM) | 45 (≈ 146 µM) | 59 (≈ 191 µM) | 45 (≈ 146 µM) | 47 (≈ 152 µM) |
| CC(C)(C)C#Cc1cn([C@H]2C[C@H](O)[C@@H](CO)O2)c(=O)[nH]c1=O | 287 (≈ 931 µM) | 4 (≈ 13 µM) | 19 (≈ 61.6 µM) | 7 (≈ 22.7 µM) | 2 (≈ 6.49 µM) | 6 (≈ 19.5 µM) | – |
| CCCC/C=C\c1cn([C@H]2C[C@H](O)[C@@H](CO)O2)c(=O)[nH]c1=O | 361 (≈ 1160 µM) | > 400 | > 200 | > 400 | 34 (≈ 110 µM) | 5 (≈ 16.1 µM) | 39 (≈ 126 µM) |
| O=c1[nH]c(=O)n([C@H]2C[C@H](O)[C@@H](CO)O2)cc1C#CCCCO | 280 (≈ 902 µM) | > 400 | > 400 | 125 (≈ 403 µM) | > 156 | > 200 | – |
| COCC#Cc1cn([C@H]2C[C@H](O)[C@@H](CO)O2)c(=O)[nH]c1=O | 254 (≈ 857 µM) | 1 (≈ 3.38 µM) | 2 (≈ 6.75 µM) | 2 (≈ 6.75 µM) | 2 (≈ 6.75 µM) | 16 (≈ 54 µM) | – |
| CC#Cc1cn([C@H]2C[C@H](O)[C@@H](CO)O2)c(=O)[nH]c1=O | 164 (≈ 616 µM) | 0.3 (≈ 1.13 µM) | 0.7 (≈ 2.63 µM) | 0.4 (≈ 1.5 µM) | 0.7 (≈ 2.63 µM) | 3 (≈ 11.3 µM) | – |
| O=c1[nH]c(=O)n([C@H]2C[C@H](O)[C@@H](CO)O2)cc1C#Cc1ccccc1 | 494 (≈ 1500 µM) | > 400 | > 400 | > 400 | 77 (≈ 235 µM) | 23 (≈ 70.1 µM) | 120 (≈ 365 µM) |
| O=c1[nH]c(=O)n([C@H]2C[C@H](O)[C@@H](CO)O2)cc1I [IDOXURIDINE] | 61 (≈ 172 µM) | 0.15 (≈ 0.424 µM) | 0.3 (≈ 0.847 µM) | 0.2 (≈ 0.565 µM) | 0.12 (≈ 0.339 µM) | 1.5 (≈ 4.24 µM) | – |
| CC#Cc1cn(C2O[C@H](CO)[C@@H](O)[C@@H]2O)c(=O)[nH]c1=O (some centres not stated) | 36 (≈ 128 µM) | 20 (≈ 70.9 µM) | 50 (≈ 177 µM) | 200 (≈ 709 µM) | > 100 | 92 (≈ 326 µM) | > 1000 |
| C#Cc1cn([C@H]2C[C@H](O)[C@@H](CO)O2)c(=O)[nH]c1=O | 0.09 (≈ 0.357 µM) | 0.5 (≈ 1.98 µM) | 1 (≈ 3.96 µM) | 0.1 (≈ 0.396 µM) | 0.05 (≈ 0.198 µM) | 3 (≈ 11.9 µM) | – |
| CCC#Cc1cn(C2O[C@H](CO)[C@@H](O)[C@@H]2O)c(=O)[nH]c1=O (some centres not stated) | > 1000 | 200 (≈ 675 µM) | > 400 | > 400 | 215 (≈ 726 µM) | 120 (≈ 405 µM) | > 1000 |
| O=c1[nH]c(=O)n([C@H]2C[C@H](O)[C@@H](CO)O2)cc1/C=C/Br [BRIVUDINE] | 0.001 (≈ 0.003 µM) | 0.007 (≈ 0.021 µM) | 2.5 (≈ 7.5 µM) | 5 (≈ 15 µM) | 25 (≈ 75 µM) | 90 (≈ 270 µM) | – |
| CCCC#Cc1cn([C@H]2C[C@H](O)[C@@H](CO)O2)c(=O)[nH]c1=O | > 1000 | 4 (≈ 13.6 µM) | 90 (≈ 306 µM) | 7 (≈ 23.8 µM) | 3 (≈ 10.2 µM) | 9 (≈ 30.6 µM) | – |
| O=c1[nH]c(=O)n([C@H]2C[C@H](O)[C@@H](CO)O2)cc1C#CCCO | > 1000 | 18 (≈ 60.8 µM) | 47 (≈ 159 µM) | 10 (≈ 33.8 µM) | 13 (≈ 43.9 µM) | 73 (≈ 246 µM) | – |
| CCC#Cc1cn([C@H]2C[C@H](O)[C@@H](CO)O2)c(=O)[nH]c1=O | > 1000 | 4 (≈ 14.3 µM) | 32 (≈ 114 µM) | 7 (≈ 25 µM) | 2 (≈ 7.14 µM) | 13 (≈ 46.4 µM) | – |
| Cc1ccc(S(=O)(=O)OCCC#Cc2cn([C@H]3C[C@H](O)[C@@H](CO)O3)c(=O)[nH]c2=O)cc1 | > 200 | 33 (≈ 73.3 µM) | 63 (≈ 140 µM) | 10 (≈ 22.2 µM) | 44 (≈ 97.7 µM) | 13 (≈ 28.9 µM) | 112 (≈ 249 µM) |
| O=c1[nH]c(=O)n([C@H]2C[C@H](O)[C@@H](CO)O2)cc1C#CCO | > 1000 | 36 (≈ 128 µM) | 37 (≈ 131 µM) | 10 (≈ 35.4 µM) | 8 (≈ 28.3 µM) | 68 (≈ 241 µM) | – |
| CC(C)(C)C#Cc1cn(C2O[C@H](CO)[C@@H](O)[C@H]2O)c(=O)[nH]c1=O (some centres not stated) | – | > 400 | > 400 | > 400 | > 400 | > 400 | > 1000 |
| CCCCCC#Cc1cn([C@H]2C[C@H](O)[C@@H](CO)O2)c(=O)[nH]c1=O | 219 (≈ 679 µM) | > 400 | > 400 | 70 (≈ 217 µM) | 33 (≈ 102 µM) | 9 (≈ 27.9 µM) | 45 (≈ 140 µM) |
